From ChEMBL document CHEMBL3045336, “Synthesis of 1-triazolyl-4-trimethylsilyl-2-butanol and 1-triazolyl-5-trimethylsilyl-2-pentanol derivatives and an investigation of their fungicidal activities” (Chem Pharm Bull (Tokyo), 2003)
≈ marks a conversion by molar mass, not a printed value.

Key:
[1] = system: Blumeria hordei; test: Fungicidal activity against Blumeria graminis f. sp. hordei infested first-leaf stage of barley seedlings assessed as growth inhibition applied as spray after 10 days under green house conditions; format: functional; conditions: 240 h
[2] = system: Rhizoctonia solani; test: Fungicidal activity against Rhizoctonia solani assessed as mycelial growth inhibition after 3 days; format: functional, organism-based
Procedure, shortened: (§1)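 Mycelial agar discs (4 mm) placed on potato dextrose agar plates containing test compound and incubated at 25 °C. Pyricularia oryzae was incubated for 7 d and Rhizoctonia solani for 3 d.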

[3] = system: Pyricularia grisea; test: Fungicidal activity against Magnaporthe oryzae assessed as mycelial growth inhibition after 7 days; format: functional, organism-based, Pyricularia oryzae; procedure, shortened: as §1

Structure (SMILES) | MIC [1] [µg/mL] | IC50 [2] [ppm] | IC50 [3] [ppm]
C[Si](C)(C)CCC(O)(Cn1cncn1)c1ccc(Cl)cc1 (configuration not stated) | 3 (≈ 9.26 µM) | > 1 | > 10
C[Si](C)(C)CCCC(O)(Cn1cncn1)c1ccccc1 (configuration not stated) | 3 (≈ 9.89 µM) | > 1 | > 10
Cc1ccc(C(O)(CC[Si](C)(C)C)Cn2cncn2)cc1 (configuration not stated) | > 3 | > 1 | > 10
COc1ccc(C(O)(CC[Si](C)(C)C)Cn2cncn2)cc1 (configuration not stated) | > 3 | > 1 | > 10
C[Si](C)(C)CCCC(O)(Cn1cncn1)c1ccc(Cl)cc1 (configuration not stated) | 1 (≈ 2.96 µM) | 0.61 | > 3
C[Si](C)(C)CCC(O)(Cn1cncn1)c1ccccc1 (configuration not stated) | 3 (≈ 10.4 µM) | > 1 | > 10
C[Si](C)(C)CCCC(O)(Cn1cncn1)c1ccc(F)cc1F (configuration not stated) | 1 (≈ 2.95 µM) | 0.01 | 0.89
C[Si](C)(C)CCC(O)(Cn1cncn1)c1ccc(F)cc1F (configuration not stated) | 0.3 (≈ 0.922 µM) | 0.12 | 3.1
C[Si](C)(C)CCC(O)(Cn1cncn1)c1ccc(F)cc1 (configuration not stated) | 3 (≈ 9.76 µM) | > 1 | 10
C[Si](C)(C)CCCC(O)(Cn1cncn1)c1ccc(F)cc1 (configuration not stated) | 3 (≈ 9.33 µM) | 0.42 | > 3
C[Si](C)(C)CCC(O)(Cn1cncn1)c1ccc(Cl)cc1Cl (configuration not stated) | 0.3 (≈ 0.837 µM) | 0.05 | 2.57
C[Si](C)(C)CCCC(O)(Cn1cncn1)c1ccc(Cl)c(Cl)c1 (configuration not stated) | > 3 | 1.94 | > 10
C[Si](C)(C)CCC(O)(Cn1cncn1)c1ccc(Br)cc1 (configuration not stated) | 3 (≈ 8.14 µM) | > 1 | > 10
C[Si](C)(C)CC(O)(Cn1cncn1)c1ccc(F)cc1 (configuration not stated) [SIMECONAZOLE] | 0.3 (≈ 1.02 µM) | 0.04 | 1.09
